Data as given in ChEMBL document CHEMBL3271987, “Novel pyrazolo, isoxazolo, and thiazolo steroidal systems and model analogs containing dimethyoxylaryl (or dihydroxylaryl) groups and derivatives. Synthesis, spectral properties, and biological activity” (1976).
Calls of active or inactive are those of the source. The calls are words filed in the database; no cut-off is given here.

Experiments:
Bacillus subtilis = test: Antibacterial activity against Bacillus subtilis at 91 ug/ml measured up to 24 hrs by spectrophotometry; assay type: functional, organism-based
In short: (§1)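 Compound suspended in water with 0.1% Me2SO and added to tube cultures of the bacterium growing on glucose minimal medium, to a maximum final concentration of 91 μg/ml. Growth followed by periodic absorbance readings at 540 nm over 24 hr of incubation. Complete inhibition scored at concentration limits of 1 and 91 μg/ml.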

Pseudomonas fluorescens = test: Antibacterial activity against Pseudomonas fluorescens at 91 ug/ml measured up to 24 hrs by spectrophotometry; assay type: functional, organism-based; in short: as §1
KB [1] = test: Growth inhibition of human KB cells at 25 ug/ml after 7 days by microscopy
KB [2] = test: Growth inhibition of human KB cells at 25 to 100 ug/ml after 7 days by microscopy; assay type: functional, cell-based
Staphylococcus aureus = test: Antibacterial activity against Staphylococcus aureus clinical isolate at 91 ug/ml measured up to 24 hrs by spectrophotometry; assay type: functional, organism-based
In short: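 A recent clinical isolate was grown in tube cultures of nutrient broth. Compound was suspended in water containing 0.1% Me2SO and added to a maximum final concentration of 91 μg/ml. Absorbance at 540 nm was read periodically during 24 hr of incubation.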

KB [3] = test: Growth inhibition of human KB cells at 25 ug/ml after 7 days by microscopy; assay type: functional; conditions: 168 h, read-out: GI
KB [4] = test: Growth inhibition of human KB cells at 150 ug/ml after 7 days by microscopy; assay type: functional, cell-based
KB [5] = test: Growth inhibition of human KB cells at 12 ug/ml after 7 days by microscopy; assay type: functional, cell-based
L1210 = test: Antitumor activity against mouse L1210 cells allografted in BDF1 mouse assessed as increase in life span at 0.2 mg, ip qd for 5 days relative to control; assay type: functional
In short: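 Female BDF1 mice, 35 days old, ten per group, given 1 × 10⁶ viable L1210 cells ip on day 0. Treatment on days 1–5 was 0.2 mg per injection ip, once daily (1 mg total), suspended in saline with 0.05% carboxymethylcellulose. Controls received carrier only. Readout was the ratio of mean survival time (days) of treated to control mice (T/C).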

KB [6] = test: Growth inhibition of human KB cells at < 25 ug/ml after 7 days by microscopy; assay type: functional
KB [7] = test: Growth inhibition of human KB cells at 10 ug/ml after 7 days by microscopy; assay type: functional; conditions: 168 h, read-out: GI
KB [8] = test: Growth inhibition of human KB cells at 50 ug/ml after 7 days by microscopy; assay type: functional; conditions: 168 h, read-out: GI

Compound: COc1ccc2c3c(ccc2c1)-c1c(cnn1[C@H]1O[C@H](CO)[C@@H](O)[C@H](O)[C@H]1O)CC3
- growth inhibition (GI) (Bacillus subtilis): inactive
- growth inhibition (GI) (Pseudomonas fluorescens): inactive

Compound: COc1ccc2c(c1)CC[C@@H]1C(=O)NN=C21
- growth inhibition (GI) (Bacillus subtilis): Active
- growth inhibition (GI) (Pseudomonas fluorescens): inactive
- growth inhibition (GI) (KB [1]): 50%

Compound: COc1cc2c(cc1OC)-c1oncc1CC2
- growth inhibition (GI) (Bacillus subtilis): Active
- growth inhibition (GI) (Pseudomonas fluorescens): inactive
- growth inhibition (GI) (KB [2]): inactive

Compound: COc1ccc2c(c1)CCc1cnn([C@H]3O[C@H](COC(C)=O)[C@@H](OC(C)=O)[C@H](OC(C)=O)[C@H]3OC(C)=O)c1-2
- growth inhibition (GI) (Bacillus subtilis): Active
- growth inhibition (GI) (Pseudomonas fluorescens): Active
- growth inhibition (GI) (Staphylococcus aureus): Active
- growth inhibition (GI) (KB [1]): 50%

Compound: COc1cc2c(cc1OC)-c1c(cnn1[C@H]1O[C@H](CO)[C@@H](O)[C@H](O)[C@H]1O)CC2
- growth inhibition (GI) (Bacillus subtilis): inactive
- growth inhibition (GI) (Pseudomonas fluorescens): inactive

Compound: COc1cc2c(cc1OC)C1=NNC(=O)[C@H]1CC2
- growth inhibition (GI) (Bacillus subtilis): inactive
- growth inhibition (GI) (Pseudomonas fluorescens): inactive

Compound: COc1cc2c(cc1OC)-c1c(cnn1[C@H]1O[C@H](COC(C)=O)[C@@H](OC(C)=O)[C@H](OC(C)=O)[C@H]1OC(C)=O)CC2
- growth inhibition (GI) (Bacillus subtilis): inactive
- growth inhibition (GI) (Pseudomonas fluorescens): inactive

Compound: C=CCNc1nc2c(s1)CCc1cc(OC)c(OC)cc1-2
- growth inhibition (GI) (Bacillus subtilis): Active
- growth inhibition (GI) (Pseudomonas fluorescens): inactive
- inhibition of growth at 25 µg/mL (KB [3]): 50%
- growth inhibition (GI) (KB [4]): Active

Compound: COc1cc2c(cc1OC)C1=NN(c3ccccc3)C(=O)[C@H]1CC2
- growth inhibition (GI) (Bacillus subtilis): inactive
- growth inhibition (GI) (Pseudomonas fluorescens): inactive

Compound: COc1cc2c(cc1OC)-c1c(cnn1-c1ccccc1)CC2
- growth inhibition (GI) (Bacillus subtilis): Active
- growth inhibition (GI) (Pseudomonas fluorescens): inactive

Compound: COc1cc2c(cc1OC)C1=NNC(=O)[C@@]1(C)CC2
- growth inhibition (GI) (Bacillus subtilis): Active
- growth inhibition (GI) (Pseudomonas fluorescens): inactive
- growth inhibition (GI) (KB [1]): 50%

Compound: COc1cc2c(cc1OC)-c1c(cnn1S(=O)(=O)c1ccc(C)cc1)CC2
- growth inhibition (GI) (Bacillus subtilis): inactive
- growth inhibition (GI) (Pseudomonas fluorescens): inactive

Compound: Oc1cc2ccc3c(c2cc1O)CCc1cn[nH]c1-3
- growth inhibition (GI) (Bacillus subtilis): inactive
- growth inhibition (GI) (Pseudomonas fluorescens): inactive

Compound: Oc1ccc(-n2ncc3c2-c2cc(O)c(O)cc2CC3)cc1
- growth inhibition (GI) (Bacillus subtilis): inactive
- growth inhibition (GI) (Pseudomonas fluorescens): inactive

Compound: COc1ccc(-n2ncc3c2-c2cc(OC)c(OC)cc2CC3)cc1
- growth inhibition (GI) (Bacillus subtilis): Active
- growth inhibition (GI) (Pseudomonas fluorescens): inactive
- growth inhibition (GI) (KB [2]): inactive

Compound: Oc1cc2c(cc1O)-c1[nH]ncc1CC2
- growth inhibition (GI) (Bacillus subtilis): Active
- growth inhibition (GI) (Pseudomonas fluorescens): inactive
- growth inhibition (GI) (KB [5]): Active
- Ratio (L1210): 1.14
- growth inhibition (GI) (KB [6]): 50%

Compound: COc1cc2ccc3c(c2cc1OC)CCc1cn[nH]c1-3
- growth inhibition (GI) (Bacillus subtilis): Active
- growth inhibition (GI) (Pseudomonas fluorescens): inactive
- growth inhibition (GI) (KB [2]): inactive

Compound: COc1cc2ccc3c(c2cc1OC)CCc1cnoc1-3
- growth inhibition (GI) (Bacillus subtilis): Active
- growth inhibition (GI) (Pseudomonas fluorescens): inactive

Compound: Oc1cc2c(cc1O)-c1c(cnn1-c1ccccc1)CC2
- growth inhibition (GI) (Bacillus subtilis): Active
- growth inhibition (GI) (Pseudomonas fluorescens): inactive
- growth inhibition (GI) (KB [6]): 50%

Compound: Oc1ccc2c(c1)CCc1cnn(-c3ccccc3)c1-2
- growth inhibition (GI) (Bacillus subtilis): inactive
- growth inhibition (GI) (Pseudomonas fluorescens): inactive

Compound: COc1cc2c(cc1OC)-c1nc(C)sc1CC2
- growth inhibition (GI) (Bacillus subtilis): inactive
- growth inhibition (GI) (Pseudomonas fluorescens): inactive

Compound: COc1cc2ccc3c(c2cc1OC)CCc1cnn(-c2ccc(F)cc2)c1-3
- growth inhibition (GI) (Bacillus subtilis): inactive
- growth inhibition (GI) (Pseudomonas fluorescens): inactive

Compound: COc1ccc2c3c(ccc2c1)-c1c(cnn1[C@H]1O[C@H](COC(C)=O)[C@@H](OC(C)=O)[C@H](OC(C)=O)[C@H]1OC(C)=O)CC3
- growth inhibition (GI) (Bacillus subtilis): Active
- growth inhibition (GI) (Pseudomonas fluorescens): inactive
- growth inhibition (GI) (KB [6]): 50%

Compound: COc1cc2c(cc1OC)C1=NN(c3ccc(F)cc3)C(=O)[C@H]1CC2
- growth inhibition (GI) (Bacillus subtilis): inactive
- growth inhibition (GI) (Pseudomonas fluorescens): inactive

Compound: COc1cc2c(cc1OC)-c1nc(Nc3ccccc3)sc1CC2
- growth inhibition (GI) (Bacillus subtilis): Active
- growth inhibition (GI) (Pseudomonas fluorescens): inactive
- growth inhibition (GI) (KB [1]): 50%

Compound: COc1ccc2c(c1)CCc1cnn(-c3ccccc3)c1-2
- growth inhibition (GI) (Bacillus subtilis): Active
- growth inhibition (GI) (Pseudomonas fluorescens): inactive

Compound: Oc1cc2ccc3c(c2cc1O)CCc1cnn(-c2ccc(F)cc2)c1-3
- growth inhibition (GI) (Bacillus subtilis): Active
- growth inhibition (GI) (Pseudomonas fluorescens): inactive
- inhibition of growth at 10 µg/mL (KB [7]): 50%
- growth inhibition (GI) (KB [6]): 50%

Compound: COc1cc2c(cc1OC)-c1nc(N)sc1CC2
- growth inhibition (GI) (Bacillus subtilis): Active
- growth inhibition (GI) (Pseudomonas fluorescens): inactive
- growth inhibition (GI) (KB [4]): Active
- growth inhibition (GI) (KB [1]): 50%

Compound: COc1cc2c(cc1OC)-c1[nH]ncc1CC2
- growth inhibition (GI) (Bacillus subtilis): Active
- growth inhibition (GI) (Pseudomonas fluorescens): inactive
- inhibition of growth at 25 µg/mL (KB [3]): 50%
- inhibition of growth at 50 µg/mL (KB [8]): 69%

Compound: COc1cc2c(cc1OC)-c1nocc1CC2
- growth inhibition (GI) (Bacillus subtilis): inactive
- growth inhibition (GI) (Pseudomonas fluorescens): inactive
